≈ marks a conversion by molar mass, not a printed value. Calls of active or inactive are those of the source. No cut-off for these calls is given here.
Tests used:
[1] = Antifungal activity against Cunninghamella echinulata FMR 10974 after 24 hrs by broth microdilution method; assay type: functional
How it was run: (§1)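 CLSI broth microdilution for filamentous fungi. Isolates were stored at −80°C and subcultured on potato dextrose agar at 35°C. MICs were read after 24 h. […] The QC strain was Paecilomyces variotii ATCC 36257.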

[2] = system: Cunninghamella bertholletiae; assay: Antifungal activity against Cunninghamella bertholletiae UTHSC 04-2581 after 24 hrs by broth microdilution method; assay type: functional; conditions: UTHSC 04-2581, 24 h; how it was run: as §1
[3] = system: Cunninghamella bertholletiae; assay: Antifungal activity against Cunninghamella bertholletiae FMR-9598 infected in neutropenic OF1 mouse assessed as decreased fungal load in kidney at 60 mg/kg, po qd administered 1 day post infection measured after 4 to 5 days relative to untreated control; assay type: functional, organism-based; set-up: dose 60 mg/kg
How it was run: (§2)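 Neutropenic male OF1 mice (cyclophosphamide 200 mg/kg i.p. plus 5-fluorouracil 150 mg/kg i.v., day −1) were given 1 × 10⁴ CFU sporangiospores i.v. in 0.2 ml saline. Treatment from 24 h: 0.8 mg/kg i.v. or oral doses once daily; 10 mice per group. Killed at day 5 (day 4 if moribund). About half of brain, lungs and kidneys homogenized in saline; 10-fold dilutions plated on PDA for 24 h at 35°C; log₁₀ CFU/g tissue.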

[4] = system: Cunninghamella bertholletiae; assay: Antifungal activity against Cunninghamella bertholletiae UTHSC 05-2275 infected in neutropenic OF1 mouse assessed as decreased fungal load in lung at 60 mg/kg, po qd administered 1 day post infection measured after 4 to 5 days relative to untreated control; assay type: functional, organism-based; set-up: dose 60 mg/kg; how it was run: as §2
[5] = Antifungal activity against Cunninghamella echinulata UTHSC 01-2298 after 24 hrs by broth microdilution method; assay type: functional; how it was run: as §1
[6] = Antifungal activity against Cunninghamella echinulata UTHSC 03-3725 after 24 hrs by broth microdilution method; assay type: functional; how it was run: as §1
[7] = system: Cunninghamella bertholletiae; assay: Antifungal activity against Cunninghamella bertholletiae UTHSC 03-2241 infected in neutropenic OF1 mouse assessed as decreased fungal load in kidney at 60 mg/kg, po qd administered 1 day post infection measured after 4 to 5 days relative to untreated control; assay type: functional, organism-based; set-up: dose 60 mg/kg; how it was run: as §2
[8] = system: Cunninghamella bertholletiae; assay: Antifungal activity against Cunninghamella bertholletiae UTHSC 06-1945 infected in neutropenic OF1 mouse assessed as decreased fungal load in kidney at 60 mg/kg, po qd administered 1 day post infection measured after 4 to 5 days relative to untreated control; assay type: functional, organism-based; set-up: dose 60 mg/kg; how it was run: as §2
[9] = system: Cunninghamella bertholletiae; assay: Antifungal activity against Cunninghamella bertholletiae UTHSC 05-2275 infected in neutropenic OF1 mouse assessed as increase in mouse survival rate at 80 mg/kg, po qd administered 1 day after infection for 7 days relative to untreated control; assay type: functional, organism-based; set-up: dose 80 mg/kg
How it was run: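 Male OF1 mice, about 30 g, made neutropenic with cyclophosphamide 200 mg/kg i.p. plus 5-fluorouracil 150 mg/kg i.v. 1 day before challenge. Infected i.v. via the lateral tail vein with 1 × 10⁴ CFU of hemacytometer-counted sporangiospores in 0.2 ml saline. Ceftazidime 5 mg/day s.c. on days 1–7. Oral treatment started 24 h after challenge; 10 mice per group; checked daily for 20 days; Kaplan-Meier mean survival time, log-rank test.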

[10] = system: Cunninghamella bertholletiae; assay: Antifungal activity against Cunninghamella bertholletiae FMR-9598 infected in neutropenic OF1 mouse assessed as decreased fungal load in lung at 60 mg/kg, po qd administered 1 day post infection measured after 4 to 5 days relative to untreated control; assay type: functional, organism-based; set-up: dose 60 mg/kg; how it was run: as §2
[11] = system: Cunninghamella bertholletiae; assay: Antifungal activity against Cunninghamella bertholletiae UTHSC 05-2275 after 24 hrs by broth microdilution method; assay type: functional; conditions: UTHSC 05-2275, 24 h; how it was run: as §1
[12] = Antifungal activity against Cunninghamella echinulata FMR 10973 after 24 hrs by broth microdilution method; assay type: functional; how it was run: as §1
[13] = system: Cunninghamella bertholletiae; assay: Antifungal activity against Cunninghamella bertholletiae UTHSC 04-2581 infected in neutropenic OF1 mouse assessed as decreased fungal load in kidney at 60 mg/kg, po qd administered 1 day post infection measured after 4 to 5 days relative to untreated control; assay type: functional, organism-based; set-up: dose 60 mg/kg; how it was run: as §2
[14] = system: Cunninghamella bertholletiae; assay: Antifungal activity against Cunninghamella bertholletiae FMR-9598 after 24 hrs by broth microdilution method; assay type: functional; conditions: FMR-9598, 24 h; how it was run: as §1
[15] = system: Cunninghamella bertholletiae; assay: Antifungal activity against Cunninghamella bertholletiae UTHSC 06-1945 after 24 hrs by broth microdilution method; assay type: functional; conditions: UTHSC 06-1945, 24 h; how it was run: as §1
[16] = system: Cunninghamella bertholletiae; assay: Antifungal activity against Cunninghamella bertholletiae UTHSC 05-2275 infected in neutropenic OF1 mouse assessed as decreased fungal load in lung at 80 mg/kg, po qd administered 1 day post infection measured after 4 to 5 days relative to untreated control; assay type: functional, organism-based; set-up: dose 80 mg/kg; how it was run: as §2
[17] = system: Cunninghamella bertholletiae; assay: Antifungal activity against Cunninghamella bertholletiae UTHSC 03-2241 after 24 hrs by broth microdilution method; assay type: functional; conditions: UTHSC 03-2241, 24 h; how it was run: as §1
[18] = system: Cunninghamella bertholletiae; assay: Antifungal activity against Cunninghamella bertholletiae UTHSC 03-2241 infected in neutropenic OF1 mouse assessed as decreased fungal load in lung at 0.8 mg/kg, iv qd administered 1 day post infection measured after 4 to 5 days relative to untreated control; assay type: functional, organism-based; set-up: dose 0.8 mg/kg; how it was run: as §2
[19] = system: Cunninghamella bertholletiae; assay: Antifungal activity against Cunninghamella bertholletiae UTHSC 03-2241 infected in neutropenic OF1 mouse assessed as decreased fungal load in lung at 60 mg/kg, po qd administered 1 day post infection measured after 4 to 5 days relative to untreated control; assay type: functional, organism-based; set-up: dose 60 mg/kg; how it was run: as §2
[20] = system: Cunninghamella bertholletiae; assay: Antifungal activity against Cunninghamella bertholletiae UTHSC 05-2275 infected in neutropenic OF1 mouse assessed as decreased fungal load in kidney at 60 mg/kg, po qd administered 1 day post infection measured after 4 to 5 days relative to untreated control; assay type: functional, organism-based; set-up: dose 60 mg/kg; how it was run: as §2
[21] = system: Cunninghamella bertholletiae; assay: Antifungal activity against Cunninghamella bertholletiae UTHSC 04-2581 infected in neutropenic OF1 mouse assessed as decreased fungal load in lung at 60 mg/kg, po qd administered 1 day post infection measured after 4 to 5 days relative to untreated control; assay type: functional, organism-based; set-up: dose 60 mg/kg; how it was run: as §2
[22] = system: Cunninghamella bertholletiae; assay: Antifungal activity against Cunninghamella bertholletiae FMR-9598 infected in neutropenic OF1 mouse assessed as decreased fungal load in kidney at 0.8 mg/kg, iv qd administered 1 day post infection measured after 4 to 5 days relative to untreated control; assay type: functional, organism-based; set-up: dose 0.8 mg/kg; how it was run: as §2
[23] = system: Cunninghamella bertholletiae; assay: Antifungal activity against Cunninghamella bertholletiae UTHSC 06-1945 infected in neutropenic OF1 mouse assessed as decreased fungal load in lung at 60 mg/kg, po qd administered 1 day post infection measured after 4 to 5 days relative to untreated control; assay type: functional, organism-based; set-up: dose 60 mg/kg; how it was run: as §2
[24] = system: Cunninghamella bertholletiae; assay: Antifungal activity against Cunninghamella bertholletiae UTHSC 05-2275 infected in neutropenic OF1 mouse assessed as decreased fungal load in kidney at 80 mg/kg, po qd administered 1 day post infection measured after 4 to 5 days relative to untreated control; assay type: functional, organism-based; set-up: dose 80 mg/kg; how it was run: as §2
[25] = system: Cunninghamella bertholletiae; assay: Antifungal activity against Cunninghamella bertholletiae UTHSC 05-2275 infected in neutropenic OF1 mouse assessed as decreased fungal load in kidney at 40 mg/kg, po qd administered 1 day post infection measured after 4 to 5 days relative to untreated control; assay type: functional, organism-based; set-up: dose 40 mg/kg; how it was run: as §2
[26] = system: Cunninghamella bertholletiae; assay: Antifungal activity against Cunninghamella bertholletiae UTHSC 03-2241 infected in neutropenic OF1 mouse assessed as decreased fungal load in brain at 60 mg/kg, po qd administered 1 day post infection measured after 4 to 5 days relative to untreated control; assay type: functional, organism-based; set-up: dose 60 mg/kg; how it was run: as §2
[27] = system: Cunninghamella bertholletiae; assay: Antifungal activity against Cunninghamella bertholletiae UTHSC 05-2275 infected in neutropenic OF1 mouse assessed as decreased fungal load in brain at 80 mg/kg, po qd administered 1 day post infection measured after 4 to 5 days relative to untreated control; assay type: functional, organism-based; set-up: dose 80 mg/kg; how it was run: as §2

| Compound | MIC [1] [µg/mL] | MIC [2] [µg/mL] | Activity [3] | Activity [4] | MIC [5] [µg/mL] | MIC [6] [µg/mL] | Activity [7] | Activity [8] | Activity [9] | Activity [10] | MIC [11] [µg/mL] | MIC [12] [µg/mL] | Activity [13] | MIC [14] [µg/mL] | MIC [15] [µg/mL] | Activity [16] | MIC [17] [µg/mL] | Activity [18] | Activity [19] | Activity [20] | also measured |
| --- | --- | --- | --- | --- | --- | --- | --- | --- | --- | --- | --- | --- | --- | --- | --- | --- | --- | --- | --- | --- | --- |
| C[C@@H]1[C@H](O)[C@@H](C)/C=C/C=C/C=C/C=C/C=C/C=C/C=C/[C@H](O[C@@H]2O[C@H](C)[C@@H](O)[C@H](N)[C@@H]2O)C[C@@H]2O[C@](O)(C[C@@H](O)C[C@@H](O)[C@H](O)CC[C@@H](O)C[C@@H](O)CC(=O)O[C@H]1C)C[C@H](O)[C@H]2C(=O)O [AMPHOTERICIN B] | 8 (≈ 8.66 µM) | 4 (≈ 4.33 µM) | Active | Active | 16 (≈ 17.3 µM) | 8 (≈ 8.66 µM) | Active | Active | Active | Active | 2 (≈ 2.16 µM) | 4 (≈ 4.33 µM) | Active | 2 (≈ 2.16 µM) | 4 (≈ 4.33 µM) | Active | 4 (≈ 4.33 µM) | Active | Active | Active | Activity [21]: Active; Activity [22]: Active; Activity [23]: Active; Activity [24]: Active |
| CC[C@@H]([C@H](C)O)n1ncn(-c2ccc(N3CCN(c4ccc(OC[C@@H]5CO[C@@](Cn6cncn6)(c6ccc(F)cc6F)C5)cc4)CC3)cc2)c1=O [POSACONAZOLE] | > 16 | 0.5 (≈ 0.713 µM) | Active | Active | 16 (≈ 22.8 µM) | 1 (≈ 1.43 µM) | Active | Active | Active | Active | 0.5 (≈ 0.713 µM) | > 16 | Active | 0.5 (≈ 0.713 µM) | 0.5 (≈ 0.713 µM) | Active | 0.5 (≈ 0.713 µM) | Active | Active | Active | Activity [25]: Active; Activity [26]: Active; Activity [21]: Active; Activity [27]: Active; Activity [22]: Active; Activity [23]: Active; Activity [24]: Active |
